{"source": "ChEMBL document CHEMBL4014339", "about": "“Discovery of 1,4-Benzodiazepine-2,5-dione (BZD) Derivatives as Dual Nucleotide Binding Oligomerization Domain Containing 1/2 (NOD1/NOD2) Antagonists Sensitizing Paclitaxel (PTX) To Suppress Lewis Lung Carcinoma (LLC) Growth in Vivo” (J Med Chem, 2017)", "key": {"[1]": {"biological_target": "T1, Nucleotide-binding oligomerization domain-containing protein 2 (Homo sapiens, UniProt Q9HC29)", "T1 sequence (Q9HC29 whole entry, the tested form may be a part)": "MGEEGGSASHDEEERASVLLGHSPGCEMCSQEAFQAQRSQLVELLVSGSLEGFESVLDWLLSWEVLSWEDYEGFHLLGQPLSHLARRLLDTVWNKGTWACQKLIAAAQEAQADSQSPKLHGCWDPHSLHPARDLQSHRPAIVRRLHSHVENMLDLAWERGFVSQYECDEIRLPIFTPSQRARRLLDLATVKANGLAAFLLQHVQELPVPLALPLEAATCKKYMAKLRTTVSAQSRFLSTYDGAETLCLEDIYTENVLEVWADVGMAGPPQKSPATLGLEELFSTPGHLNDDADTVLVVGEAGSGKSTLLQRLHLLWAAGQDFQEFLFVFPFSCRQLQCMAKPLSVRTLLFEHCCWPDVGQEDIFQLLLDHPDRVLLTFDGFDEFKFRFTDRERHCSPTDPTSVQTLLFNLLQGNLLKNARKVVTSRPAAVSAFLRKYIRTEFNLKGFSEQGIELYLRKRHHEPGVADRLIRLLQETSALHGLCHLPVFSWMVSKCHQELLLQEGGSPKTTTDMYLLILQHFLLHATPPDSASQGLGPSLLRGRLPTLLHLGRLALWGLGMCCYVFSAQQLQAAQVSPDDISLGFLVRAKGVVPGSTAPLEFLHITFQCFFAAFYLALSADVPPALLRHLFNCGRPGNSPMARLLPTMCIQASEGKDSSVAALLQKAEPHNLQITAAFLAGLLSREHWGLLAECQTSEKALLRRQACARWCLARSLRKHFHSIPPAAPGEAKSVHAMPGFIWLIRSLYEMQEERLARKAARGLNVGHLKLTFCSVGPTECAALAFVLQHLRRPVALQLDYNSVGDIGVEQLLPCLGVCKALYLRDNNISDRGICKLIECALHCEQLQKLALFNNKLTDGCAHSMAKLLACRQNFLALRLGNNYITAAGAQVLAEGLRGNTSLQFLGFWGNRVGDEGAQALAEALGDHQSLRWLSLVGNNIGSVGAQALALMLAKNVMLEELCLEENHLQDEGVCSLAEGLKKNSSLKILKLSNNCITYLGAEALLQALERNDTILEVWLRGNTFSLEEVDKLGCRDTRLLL", "assay": "Antagonist activity at human NOD2 expressed in HEK-Blue cells assessed as inhibition of MDP-stimulated cell activation at 10 uM preincubated for 3 hrs followed by MDP addition measured after 20 hrs by SEAP reporter gene assay", "type": "cell-based", "how_it_was_run": "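HEK-Blue hNOD1 or hNOD2 cells preincubated with compound 3 h, then stimulated 20 h with C12-iE-DAP 50 ng/mL (NOD1) or MDP 100 ng/mL (NOD2); SEAP in supernatant quantified. Primary screen at 10 μM, hits repeated in triplicate; IC50 from dose-response, mean ± SD (n = 3), only for compounds reaching ≥50% inhibition at the screening concentration.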"}, "[2]": {"biological_target": "T1, Nucleotide-binding oligomerization domain-containing protein 2", "assay": "Antagonist activity at human NOD2 expressed in HEK-Blue cells assessed as inhibition of MDP-stimulated cell activation at 5 uM preincubated for 3 hrs followed by MDP addition measured after 20 hrs by SEAP reporter gene assay", "type": "cell-based"}, "[3]": {"species_on_record": "Homo sapiens", "assay": "Inhibition of human SEAP assessed as decrease in substrate hydrolysis at 10 uM"}, "[4]": {"biological_target": "T2, Nucleotide-binding oligomerization domain-containing protein 1 (Homo sapiens) (UniProt Q9Y239)", "T2 sequence (whole entry)": "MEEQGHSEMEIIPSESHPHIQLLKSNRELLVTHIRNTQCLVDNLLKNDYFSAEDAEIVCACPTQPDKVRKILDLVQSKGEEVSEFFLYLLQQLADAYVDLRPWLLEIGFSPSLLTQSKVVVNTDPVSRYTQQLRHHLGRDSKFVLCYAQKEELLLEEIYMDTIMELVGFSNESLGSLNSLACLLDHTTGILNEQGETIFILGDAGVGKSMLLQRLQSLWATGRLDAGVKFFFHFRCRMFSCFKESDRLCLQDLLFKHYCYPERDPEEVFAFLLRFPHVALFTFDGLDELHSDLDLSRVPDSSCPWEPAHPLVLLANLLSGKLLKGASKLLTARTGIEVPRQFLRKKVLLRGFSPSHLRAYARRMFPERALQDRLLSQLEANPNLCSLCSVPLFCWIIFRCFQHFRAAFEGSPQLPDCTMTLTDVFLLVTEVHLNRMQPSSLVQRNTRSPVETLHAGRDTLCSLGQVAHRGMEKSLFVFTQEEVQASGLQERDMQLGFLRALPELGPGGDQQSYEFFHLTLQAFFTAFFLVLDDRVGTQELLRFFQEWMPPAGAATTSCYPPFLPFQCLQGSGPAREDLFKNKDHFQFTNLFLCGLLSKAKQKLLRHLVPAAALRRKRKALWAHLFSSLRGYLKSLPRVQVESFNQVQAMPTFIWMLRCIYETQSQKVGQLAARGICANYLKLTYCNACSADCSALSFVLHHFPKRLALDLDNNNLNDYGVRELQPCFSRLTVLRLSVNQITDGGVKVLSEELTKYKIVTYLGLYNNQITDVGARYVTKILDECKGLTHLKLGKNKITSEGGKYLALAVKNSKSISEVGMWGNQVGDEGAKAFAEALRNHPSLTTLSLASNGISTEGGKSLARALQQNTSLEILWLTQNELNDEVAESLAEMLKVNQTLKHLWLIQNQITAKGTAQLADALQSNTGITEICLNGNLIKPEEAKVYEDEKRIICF", "assay": "Inhibition of NOD1 in human PBMC-derived macrophages assessed as reduction in C12-iE-DAP-stimulated IL6 mRNA expression at 10 uM preincubated for 1 hr followed by C12-iE-DAP stimulation for 90 mins by RT-qPCR analysis", "how_it_was_run": "(§1)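 Human CD14+ monocytes from donor PBMC, differentiated 7 days with M-CSF 20 ng/mL to macrophages; 1.0 × 10^6 cells pretreated 1 h with compound (final 0.1% DMSO), then C12-iE-DAP 500 ng/mL or MDP 5 μg/mL for 90 min. IL-6/TNF-α mRNA by qRT-PCR, normalized to GAPDH; stimulated response set to 100%.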"}, "[5]": {"biological_target": "T2, Nucleotide-binding oligomerization domain-containing protein 1 (Homo sapiens)", "assay": "Inhibition of NOD1 in human PBMC-derived macrophages assessed as reduction in C12-iE-DAP-stimulated TNFalpha mRNA expression at 10 uM preincubated for 1 hr followed by C12-iE-DAP stimulation for 90 mins by RT-qPCR analysis", "how_it_was_run": "as §1"}, "[6]": {"biological_target": "T1, Nucleotide-binding oligomerization domain-containing protein 2", "assay": "Inhibition of NOD2 in human PBMC-derived macrophages assessed as reduction in MDP-stimulated IL6 mRNA expression preincubated for 1 hr followed by MDP stimulation for 90 mins by RT-qPCR analysis", "how_it_was_run": "as §1"}, "[7]": {"biological_target": "T1, Nucleotide-binding oligomerization domain-containing protein 2", "assay": "Inhibition of NOD2 in human PBMC-derived macrophages assessed as reduction in MDP-stimulated TNFalpha mRNA expression preincubated for 1 hr followed by MDP stimulation for 90 mins by RT-qPCR analysis", "how_it_was_run": "as §1"}, "[8]": {"biological_target": "T2, Nucleotide-binding oligomerization domain-containing protein 1 (Homo sapiens)", "assay": "Inhibition of NOD1 in human THP1 cells assessed as suppression of C12-iE-DAP-stimulated p38 phosphorylation at 1 to 10 uM preincubated for 1 hr followed by C12-iE-DAP stimulation after 45 mins by Western blot analysis", "type": "cell-based", "how_it_was_run": "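PMA (20 ng/mL, 48 h)-differentiated THP1 macrophages rested 24 h in PMA-free medium, serum-starved (0.1% FBS) overnight, pretreated 1 h with compound, stimulated 45 min with C12-iE-DAP 50 ng/mL. Lysates run on 8% SDS-PAGE, immunoblotted for phospho and total RIP2, p38, JNK, ERK and IκBα.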"}, "[9]": {"test_system": "Lewis lung carcinoma cell line", "assay": "Potentiation of paclitaxel-mediated antitumor activity against mouse LLC cells implanted in C57BL/6 mouse assessed as tumor weight inhibition at 20 mg/kg, iv administered daily measured 11 days after tumor implantation (reference value: 34.54 %)", "type": "functional", "conditions": "264 h, read-out: TGI"}, "[10]": {"test_system": "Lewis lung carcinoma cell line", "assay": "Antitumor activity against mouse LLC cells implanted in C57BL/6 mouse assessed as tumor weight inhibition at 20 mg/kg, iv administered daily measured 11 days after tumor implantation", "type": "functional, organism-based"}, "[11]": {"biological_target": "T1, Nucleotide-binding oligomerization domain-containing protein 2", "assay": "Inhibition of human NOD2 expressed in HEK293 cells assessed as suppression of MDP-stimulated JNK phosphorylation preincubated for 1 hr followed by MDP stimulation measured after 1 hr by Western blot analysis"}, "[12]": {"biological_target": "T1, Nucleotide-binding oligomerization domain-containing protein 2", "assay": "Inhibition of human NOD2 expressed in HEK293 cells assessed as suppression of MDP-stimulated RIP2 phosphorylation preincubated for 1 hr followed by MDP stimulation measured after 1 hr by Western blot analysis"}, "[13]": {"biological_target": "T1, Nucleotide-binding oligomerization domain-containing protein 2", "assay": "Inhibition of NOD2 in human PBMC-derived macrophages assessed as reduction in MDP-stimulated p38 phosphorylation at 1 to 10 uM preincubated for 1 hr followed by MDP stimulation for 1 hr by Western blot analysis"}, "[14]": {"biological_target": "T1, Nucleotide-binding oligomerization domain-containing protein 2", "assay": "Inhibition of NOD2 in human PBMC-derived macrophages assessed as reduction in MDP-stimulated RIP2 phosphorylation at 1 to 10 uM preincubated for 1 hr followed by MDP stimulation for 1 hr by Western blot analysis"}}, "note": "Activity calls are given as the source filed them. The calls are words filed in the database; no cut-off is given here.", "data": [{"smiles": "CCCNC(=O)CC[C@H]1NC(=O)c2cc(Oc3cccc(N(C)C)c3)c(NC(=O)COCc3ccccc3)cc2NC1=O", "values": [{"measurement": "inhibition", "setting": "[1]", "result": 80.4, "unit": "%"}, {"measurement": "inhibition", "setting": "[2]", "result": 60.9, "unit": "%"}, {"measurement": "inhibition", "setting": "[3]", "result": "inactive"}, {"measurement": "inhibition", "setting": "[4]", "result": 54.6, "unit": "%"}, {"measurement": "inhibition", "setting": "[5]", "result": 35.2, "unit": "%"}, {"measurement": "inhibition", "setting": "[6]", "result": "Dose-dependent effect"}, {"measurement": "inhibition", "setting": "[7]", "result": "Dose-dependent effect"}, {"measurement": "inhibition", "setting": "[8]", "result": "Active"}, {"measurement": "inhibition in vivo at 20 mg/kg", "setting": "[9]", "result": 67.3, "unit": "%"}, {"measurement": "TGI", "setting": "[10]", "result": "inactive"}, {"measurement": "inhibition", "setting": "[11]", "result": "Dose-dependent effect"}, {"measurement": "inhibition", "setting": "[12]", "result": "Dose-dependent effect"}, {"measurement": "inhibition", "setting": "[13]", "result": "Active"}, {"measurement": "inhibition", "setting": "[14]", "result": "Active"}]}]}
